Experimental data taken from ChEMBL document CHEMBL3102784, “Salicylanilide diethyl phosphates: synthesis, antimicrobial activity and cytotoxicity” (Bioorg Med Chem, 2014).
In brackets after ≈: the same amount, converted by molar mass. Activity calls are given as the source filed them. No cut-off for these calls is given here.

Assays:
[1] = test system: Mycobacterium kansasii; assay: Antimycobacterial activity against Mycobacterium kansasii My 235/80 after 21 days; type: functional; settings: My 235/80, 504 h
Method in brief: (§1)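 Micromethod MIC in Šula's semisynthetic medium at 37 °C. Compounds added in DMSO at 1000 down to 0.032 µmol/L. Isoniazid standard in sterile water at 0.5–250 µmol/L. Inocula: H37Rv 10^3, M. avium 10^5, M. kansasii 10^4. Read at 14 and 21 d, plus 7 d for M. kansasii.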

[2] = test system: Pseudomonas aeruginosa; assay: Antibacterial activity against Pseudomonas aeruginosa CCM 1961 at 500 micromol/L after 24 to 48 hrs by broth microdilution method; type: functional, organism-based
Method in brief: (§2)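 Broth microdilution in Mueller–Hinton broth, compounds dissolved in DMSO, tested over a dilution series from 500 downward. MIC taken as ≥95% growth reduction (IC95) versus drug-free control. Benzylpenicillin comparator. Readings at 24 and 48 h.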

[3] = test system: Staphylococcus epidermidis; assay: Antibacterial activity against Staphylococcus epidermidis H 6966/08 after 48 hrs by broth microdilution method; type: functional; settings: H 6966/08, 48 h; method in brief: as §2
[4] = test system: Staphylococcus aureus; assay: Antibacterial activity against methicillin-resistant Staphylococcus aureus H 5996/08 after 24 hrs by broth microdilution method; type: functional; settings: H 5996/08, 24 h; method in brief: as §2
[5] = test system: Lichtheimia corymbifera; assay: Antifungal activity against Absidia corymbifera 272 after 48 hrs by broth microdilution method; type: functional; settings: Lichtheimia corymbifera, 272, 48 h
Method in brief: (§3)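 Broth microdilution in RPMI 1640 with glutamine, fluconazole as reference. For yeasts, MIC is ≥80% growth reduction (IC80) versus control. For filamentous fungi, the value is expressed as IC50. Readings at 24 and 48 h.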

[6] = test system: Enterococcus sp.; assay: Antibacterial activity against Enterococcus sp. J 14365/08 at 500 micromol/L after 24 to 48 hrs by broth microdilution method; type: functional, organism-based; method in brief: as §2
[7] = test system: Mycobacterium kansasii; assay: Antimycobacterial activity against Mycobacterium kansasii 6509/96 after 7 days; type: functional; settings: 6509/96, 168 h; method in brief: as §1
[8] = test system: Aspergillus fumigatus; assay: Antifungal activity against Aspergillus fumigatus 231 after 24 hrs by broth microdilution method; type: functional; settings: Aspergillus fumigatus, 231, 24 h; method in brief: as §3
[9] = test system: Pichia kudriavzevii; assay: Antifungal activity against Candida krusei E28 after 24 hrs by broth microdilution method; type: functional; settings: E28, 24 h; method in brief: as §3
[10] = test system: Escherichia coli; assay: Antibacterial activity against Escherichia coli CCM 4517 at 500 micromol/L after 24 to 48 hrs by broth microdilution method; type: functional, organism-based; method in brief: as §2
[11] = test system: Staphylococcus aureus; assay: Antibacterial activity against Staphylococcus aureus CCM 4516/08 after 48 hrs by broth microdilution method; type: functional; settings: CCM 4516/08, 48 h; method in brief: as §2
[12] = test system: Trichophyton mentagrophytes; assay: Antifungal activity against Trichophyton mentagrophytes 445 after 120 hrs by broth microdilution method; type: functional; settings: Trichophyton mentagrophytes, 445, 120 h
Method in brief: (§4)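 Filamentous dermatophyte tested by broth microdilution in RPMI 1640 with glutamine, fluconazole as reference. Value expressed as IC50 relative to growth control. Read at 72 and 120 h.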

[13] = test system: Mycobacterium avium; assay: Antimycobacterial activity against isoniazid, rifampicin, ethambutol and ofloxacin-resistant Mycobacterium avium My 330/88 after 21 days; type: functional; settings: My 330/88, 504 h; method in brief: as §1
[14] = test system: Trichosporon asahii; assay: Antifungal activity against Trichosporon asahii 1188 after 48 hrs by broth microdilution method; type: functional; settings: Trichosporon asahii, 1188, 48 h; method in brief: as §3
[15] = test system: Mycobacterium avium; assay: Antimycobacterial activity against isoniazid, rifampicin, ethambutol and ofloxacin-resistant Mycobacterium avium My 330/88 after 14 days; type: functional; settings: My 330/88, 336 h; method in brief: as §1
[16] = test system: Mycobacterium kansasii; assay: Antimycobacterial activity against Mycobacterium kansasii My 235/80 after 14 days; type: functional; settings: My 235/80, 336 h; method in brief: as §1
[17] = test system: Klebsiella pneumoniae; assay: Antibacterial activity against Klebsiella pneumoniae D 11750/08 at 500 micromol/L after 24 to 48 hrs by broth microdilution method; type: functional, organism-based; method in brief: as §2
[18] = test system: Mycobacterium kansasii; assay: Antimycobacterial activity against Mycobacterium kansasii 6509/96 after 14 days; type: functional; settings: 6509/96, 336 h; method in brief: as §1
[19] = test system: HepG2; assay: Cytotoxicity against human HepG2 cells after 24 hrs by CellTiter assay; type: cell-based; settings: HepG2, 24 h
Method in brief: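 HepG2 cells (passage 27–33) in MEM with 10% FBS, L-glutamine and NEAA, seeded at 1×10^4 per well. Treated next day with compounds at 0.1–100 µM (or 0.1–25 µmol/L), triplicates, <1% DMSO, for 24 h at 37 °C, 5% CO2. MTS reagent added for 2 h, absorbance read at 490 nm. IC50 taken against untreated (100%) and 10% DMSO (0%) controls.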

[20] = test system: Klebsiella pneumoniae; assay: Antibacterial activity against ESBL-positive Klebsiella pneumoniae J 14368/08 at 500 micromol/L after 24 to 48 hrs by broth microdilution method; type: functional, organism-based; method in brief: as §2
[21] = test system: Mycobacterium kansasii; assay: Antimycobacterial activity against Mycobacterium kansasii 6509/96 after 21 days; type: functional; settings: 6509/96, 504 h; method in brief: as §1
[22] = test system: Candida albicans; assay: Antifungal activity against Candida albicans ATCC 44859 after 24 hrs by broth microdilution method; type: functional; settings: ATCC 44859, 24 h; method in brief: as §3
[23] = test system: Aspergillus fumigatus; assay: Antifungal activity against Aspergillus fumigatus 231 after 48 hrs by broth microdilution method; type: functional; settings: Aspergillus fumigatus, 231, 48 h; method in brief: as §3
[24] = test system: Candida albicans; assay: Antifungal activity against Candida albicans ATCC 44859 after 48 hrs by broth microdilution method; type: functional; settings: ATCC 44859, 48 h; method in brief: as §3
[25] = test system: Staphylococcus epidermidis; assay: Antibacterial activity against Staphylococcus epidermidis H 6966/08 after 24 hrs by broth microdilution method; type: functional; settings: H 6966/08, 24 h; method in brief: as §2
[26] = test system: Mycobacterium tuberculosis; assay: Antimycobacterial activity against Mycobacterium tuberculosis H37Rv My 331/88 after 21 days; type: functional; settings: H37Rv My 331/88, 504 h; method in brief: as §1
[27] = test system: Pichia kudriavzevii; assay: Antifungal activity against Candida krusei E28 after 48 hrs by broth microdilution method; type: functional; settings: E28, 48 h; method in brief: as §3
[28] = test system: Lichtheimia corymbifera; assay: Antifungal activity against Absidia corymbifera 272 after 24 hrs by broth microdilution method; type: functional; settings: Lichtheimia corymbifera, 272, 24 h; method in brief: as §3
[29] = test system: Candida tropicalis; assay: Antifungal activity against Candida tropicalis 156 at 500 micromol/L after 24 to 48 hrs by broth microdilution method; type: functional, organism-based; method in brief: as §3
[30] = test system: Nakaseomyces glabratus; assay: Antifungal activity against Candida glabrata 20/I at 500 micromol/L after 24 to 48 hrs by broth microdilution method; type: functional, organism-based; method in brief: as §3
[31] = test system: Mycobacterium tuberculosis; assay: Antimycobacterial activity against Mycobacterium tuberculosis H37Rv My 331/88 after 14 days; type: functional; settings: H37Rv My 331/88, 336 h; method in brief: as §1
[32] = test system: Mycobacterium kansasii; assay: Antimycobacterial activity against Mycobacterium kansasii My 235/80 after 7 days; type: functional; settings: My 235/80, 168 h; method in brief: as §1
[33] = test system: Trichophyton mentagrophytes; assay: Antifungal activity against Trichophyton mentagrophytes 445 after 72 hrs by broth microdilution method; type: functional; settings: Trichophyton mentagrophytes, 445, 72 h; method in brief: as §4
[34] = test system: Staphylococcus aureus; assay: Antibacterial activity against methicillin-resistant Staphylococcus aureus H 5996/08 after 48 hrs by broth microdilution method; type: functional; settings: H 5996/08, 48 h; method in brief: as §2
[35] = test system: Staphylococcus aureus; assay: Antibacterial activity against Staphylococcus aureus CCM 4516/08 after 24 hrs by broth microdilution method; type: functional; settings: CCM 4516/08, 24 h; method in brief: as §2
[36] = test system: Trichosporon asahii; assay: Antifungal activity against Trichosporon asahii 1188 after 24 hrs by broth microdilution method; type: functional; settings: Trichosporon asahii, 1188, 24 h; method in brief: as §3

SMILES	MIC [1] [µM]	Activity [2]	MIC95 [3] [µM]	MIC95 [4] [µM]	MIC50 [5] [µM]	Activity [6]	MIC [7] [µM]	MIC50 [8] [µM]	MIC80 [9] [µM]	Activity [10]	MIC95 [11] [µM]	MIC50 [12] [µM]	MIC [13] [µM]	MIC80 [14] [µM]	MIC [15] [µM]	MIC [16] [µM]	Activity [17]	MIC [18] [µM]	IC50 [19] [µM]	Activity [20]	further results
CCOP(=O)(OCC)Oc1cc(Cl)ccc1C(=O)Nc1cccc(F)c1	16 (≈ 6.43 µg/mL)	inactive	250 (≈ 100 µg/mL)	250 (≈ 100 µg/mL)	> 500	inactive	8 (≈ 3.21 µg/mL)	> 500	> 500	inactive	250 (≈ 100 µg/mL)	500 (≈ 201 µg/mL)	16 (≈ 6.43 µg/mL)	> 500	16 (≈ 6.43 µg/mL)	16 (≈ 6.43 µg/mL)	inactive	16 (≈ 6.43 µg/mL)	11.2	inactive	MIC [21]: 16 µM (≈ 6.43 µg/mL); MIC80 [22]: > 500 µM; MIC50 [23]: > 500 µM; MIC80 [24]: > 500 µM; MIC95 [25]: 250 µM (≈ 100 µg/mL); MIC [26]: 8 µM (≈ 3.21 µg/mL); MIC80 [27]: > 500 µM; MIC50 [28]: > 500 µM; Activity [29]: inactive; Activity [30]: inactive; MIC [31]: 8 µM (≈ 3.21 µg/mL); MIC [32]: 8 µM (≈ 3.21 µg/mL); MIC50 [33]: 500 µM (≈ 201 µg/mL); MIC95 [34]: 250 µM (≈ 100 µg/mL); MIC95 [35]: 125 µM (≈ 50.2 µg/mL); MIC80 [36]: > 500 µM
CCOP(=O)(OCC)Oc1ccc(Br)cc1C(=O)Nc1cccc(F)c1	16 (≈ 7.14 µg/mL)	inactive	250 (≈ 112 µg/mL)	250 (≈ 112 µg/mL)	> 500	inactive	8 (≈ 3.57 µg/mL)	> 500	> 500	inactive	250 (≈ 112 µg/mL)	62.5 (≈ 27.9 µg/mL)	32 (≈ 14.3 µg/mL)	> 500	32 (≈ 14.3 µg/mL)	16 (≈ 7.14 µg/mL)	inactive	16 (≈ 7.14 µg/mL)	5.54	inactive	MIC [21]: 16 µM (≈ 7.14 µg/mL); MIC80 [22]: > 500 µM; MIC50 [23]: > 500 µM; MIC80 [24]: > 500 µM; MIC95 [25]: 250 µM (≈ 112 µg/mL); MIC [26]: 8 µM (≈ 3.57 µg/mL); MIC80 [27]: > 500 µM; MIC50 [28]: > 500 µM; Activity [29]: inactive; Activity [30]: inactive; MIC [31]: 8 µM (≈ 3.57 µg/mL); MIC [32]: 8 µM (≈ 3.57 µg/mL); MIC50 [33]: 62.5 µM (≈ 27.9 µg/mL); MIC95 [34]: 250 µM (≈ 112 µg/mL); MIC95 [35]: 125 µM (≈ 55.8 µg/mL); MIC80 [36]: > 500 µM
CCOP(=O)(OCC)Oc1ccc(Cl)cc1C(=O)Nc1cccc(C(F)(F)F)c1	8 (≈ 3.61 µg/mL)	inactive	> 500	500 (≈ 226 µg/mL)	> 500	inactive	8 (≈ 3.61 µg/mL)	> 500	> 500	inactive	> 500	> 500	16 (≈ 7.23 µg/mL)	> 500	16 (≈ 7.23 µg/mL)	8 (≈ 3.61 µg/mL)	inactive	8 (≈ 3.61 µg/mL)	5.68	inactive	MIC [21]: 8 µM (≈ 3.61 µg/mL); MIC80 [22]: > 500 µM; MIC50 [23]: > 500 µM; MIC80 [24]: > 500 µM; MIC95 [25]: 250 µM (≈ 113 µg/mL); MIC [26]: 2 µM (≈ 0.904 µg/mL); MIC80 [27]: > 500 µM; MIC50 [28]: > 500 µM; Activity [29]: inactive; Activity [30]: inactive; MIC [31]: 2 µM (≈ 0.904 µg/mL); MIC [32]: 8 µM (≈ 3.61 µg/mL); MIC50 [33]: > 500 µM; MIC95 [34]: 500 µM (≈ 226 µg/mL); MIC95 [35]: > 500 µM; MIC80 [36]: > 500 µM
